Test results taken from PubChem BioAssay.
Active and inactive are the calls of the source.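 Rule for the calls, unless noted: active = NADPH fluorescence slope more negative than the mean of all samples by about 3 SD, 99.7% confidence; inactive = the rest.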

What was measured:
[1] = inhibitors of TNFa-induced NFkB p65 translocation, primary screen, imaging, HUVEC, MLSMR starter and 10KST1 sets (AID 438;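 active = inhibition above 20% together with a positive visual image hit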;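 note: compound added about 3h40 before a 20 min TNFalpha stimulation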;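 for inhibition: signal is the nuclear over cytoplasmic p65 intensity ratio per well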); settings: HUVEC TNFa-induced p65 nuclear translocation; cell count: measured here: nuclei count (cytotoxicity indicator), at 2.08 µM; inhibition: at 2 µM, stronger effect = higher value, 0% TNFa-plus-vehicle, 100% no-TNFa wells
[2] = inhibitors of mutant huntingtin aggregation, primary screen, imaging, exon1htt(103Q)mCFP cells, high-content imaging (AID 483;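 active = visual image review flags a hit and inhibition of aggregation exceeds 20%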;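 note: compound exposure lasted 3 days before fixation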;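 for nuclei count: percent of the per-plate median nuclei count of sample wells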); settings: exon1htt(103Q)mCFP cell line, aggregate imaging, at 2 µM; inhibition of aggregation: stronger effect = higher value; nuclei count: measured here: cell count, toxicity
[3] = inhibitors of E-selectin induction by TNFa, primary screen, imaging, HUVEC, immunofluorescence, MLSMR starter and 10KST1 sets (AID 487;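 active = visually confirmed hit in the image check and inhibition above 20%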;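 for inhibition: signal is fraction of cell area covered by stained E-selectin grains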;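 for nuclei count: 100% = median nuclei count of all wells on the same plate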); settings: HUVEC TNFalpha-induced E-selectin immunofluorescence imaging, at 2 µM; inhibition: stronger effect = higher value; nuclei count: measured here: cell number, toxicity
[4] = molecular target: Voltage-gated potassium channel subunit beta-2 (Rattus norvegicus) (UniProt P62483); assay: KvBeta enzyme negative modulators, primary screen, biochemical, NADPH fluorescence (AID 622;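 active = fluorescence slope higher than the sample average by over 3 SD, cut at about -0.22 in these data, passing the limit was not always enough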;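 note: slope of raw intensity against log time taken from 70 to 1610 s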); settings: recombinant KvBeta, 4-cyanobenzaldehyde reduction, at 10 µM, stronger effect = higher value
[5] = molecular target: Voltage-gated potassium channel subunit beta-2 (Rattus norvegicus) (UniProt P62483); assay: KvBeta positive modulators, primary screen, biochemical, NADPH fluorescence (AID 623); settings: Recombinant KvBeta, NADPH fluorescence decrease slope, 10 min; at 10 µM; stronger effect = lower value;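 note: fluorescence intensity change per second fitted from 20 to 320 s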
[6] = molecular target: Muscarinic acetylcholine receptor M4 (Homo sapiens) (UniProt P08173); assay: compounds altering M4/GIRK thallium flux, either direction, primary screen, M4 allosteric agonist project, cell-based, HEK293 M4/GIRK, BTC-AM (AID 625;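 active = fluorescence slope after compound addition differing from the mean of all tested samples at 99.7% confidence, mostly higher but some lower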;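 note: thallium influx through GIRK channels coupled to M4 in HEK293 cells with BTC-AM dye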); settings: at 10 µM, actives lie on both sides
In short: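 System: HEK293 cells with M4 receptor and GIRK channels | Incubation: Cells overnight at 37 °C, BTC-AM loading 1 h, reads 2 min total | Technique: Kinetic BTC-AM fluorescence sampled at 1 Hz, 10 s pre-addition baseline | Measure: Post-addition slope, 15–24 s, of baseline-normalized fluorescence | Control set: Carbachol positive, DMSO negative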

[7] = inhibitors of Sendai virus-induced IRF3 signaling, primary screen, TLR/RLR signaling modifier project, cell-based, Sendai virus stimulus, luciferase, 10K MLSCN set (AID 602276;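 active = inhibition at or above 50% at 10 µM; inactive = inhibition below 50%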;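 note: firefly luciferase from ISG56 promoter only with Renilla not read in this screen; 0% = Sendai virus plus DMSO and 100% = medium plus DMSO without virus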); settings: HEK293 RL24 IRF3 luciferase reporter, at 10 µM, stronger effect = higher value
[8] = inhibitors of poly I:C-induced TLR3 signaling, primary screen, cell-based, poly I:C stimulus, luciferase, 10K MLSCN set (AID 602277;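 active = inhibition of the reporter signal at or above 50%; inactive = inhibition below 50%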); settings: HEK293-TLR3 RL24 IRF3 luciferase reporter, at 10 µM, stronger effect = higher value

Voltage-gated potassium channel subunit beta-2 (Rattus norvegicus), sequence (P62483 whole entry, looked up): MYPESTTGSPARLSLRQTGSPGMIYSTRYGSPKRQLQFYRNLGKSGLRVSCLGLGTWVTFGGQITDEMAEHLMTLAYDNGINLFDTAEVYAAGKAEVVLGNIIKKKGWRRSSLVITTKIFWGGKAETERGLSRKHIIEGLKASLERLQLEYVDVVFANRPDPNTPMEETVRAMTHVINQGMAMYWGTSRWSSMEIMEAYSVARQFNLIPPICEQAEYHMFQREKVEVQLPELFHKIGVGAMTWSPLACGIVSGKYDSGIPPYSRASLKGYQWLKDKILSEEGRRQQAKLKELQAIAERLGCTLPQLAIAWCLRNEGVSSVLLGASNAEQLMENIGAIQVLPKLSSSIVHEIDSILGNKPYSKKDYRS
Muscarinic acetylcholine receptor M4 (Homo sapiens), sequence (P08173 whole entry, looked up): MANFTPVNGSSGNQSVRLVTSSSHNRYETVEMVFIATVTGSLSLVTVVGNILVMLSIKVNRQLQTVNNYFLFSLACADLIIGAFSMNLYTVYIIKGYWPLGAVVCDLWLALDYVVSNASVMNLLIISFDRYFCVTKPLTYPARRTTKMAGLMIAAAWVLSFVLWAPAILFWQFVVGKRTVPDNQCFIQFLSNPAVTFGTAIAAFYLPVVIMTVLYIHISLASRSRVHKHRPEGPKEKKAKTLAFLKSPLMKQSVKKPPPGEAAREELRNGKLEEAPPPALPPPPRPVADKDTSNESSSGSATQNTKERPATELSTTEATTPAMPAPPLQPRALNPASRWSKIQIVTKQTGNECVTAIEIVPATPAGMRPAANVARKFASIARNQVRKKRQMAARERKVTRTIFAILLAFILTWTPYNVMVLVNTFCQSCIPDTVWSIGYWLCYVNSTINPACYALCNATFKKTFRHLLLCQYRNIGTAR

Row | Structure (SMILES) | cell count [1] | inhibition [1] | inhibition of aggregation [2] | nuclei count [2] | inhibition [3] | nuclei count [3] | fluorescence slope [4] | NADPH fluorescence slope [5] | fluorescence slope [6] | inhibition [7] | inhibition [8]
1 | O=C(C1CC1)N1CCc2cc(S(=O)(=O)N(CCO)Cc3ccccc3)ccc21 | 612 | 7.7% (inactive) | -16% (inactive) | 108% | -91% (inactive) | 122% | -0.498 (inactive) | 0.000108 (inactive) | 0.00651 (inactive) | -3.85% (inactive) | -12.4% (inactive)
2 | Cc1cccc(-n2ncc(C#N)c2N)c1 | 644 | -3% (inactive) | 11.6% (inactive) | 97% | -44.1% (inactive) | 144% | -0.482 (inactive) | -2.8e-06 (inactive) | 0.00451 (inactive) | 18% (inactive) | 12.7% (inactive)
3 | O=C(O)CC1CCCC(c2ccccc2)C1=O (centres undefined) | 658 | -6.5% (inactive) | -35% (inactive) | 103% | 108% (active) | 102% | -0.544 (inactive) | -7.4e-06 (inactive) | 0.00508 (inactive) | 8.33% (inactive) | 11.2% (inactive)
4 | O=C(COC(=O)c1ccc(NS(=O)(=O)c2ccc3c(c2)OCCO3)cc1)NCC1CCCO1 (centres undefined) | 424 | -18.3% (inactive) | 11.2% (inactive) | 69.5% | 1.1% (inactive) | 100% | -0.555 (inactive) | -3.4e-05 (inactive) | 0.00638 (inactive) | 4.88% (inactive) | 19.1% (inactive)
5 | Cc1ccc(S(=O)(=O)NCC2CCC(C(=O)NCCCN3CCOCC3)CC2)cc1 (centres undefined) | 305 | 1.9% (inactive) | 26.8% (inactive) | 80.7% | -24.4% (inactive) | 112% | -0.564 (inactive) | -0.000104 (inactive) | 0.00513 (inactive) | 13% (inactive) | 22.2% (inactive)
6 | Nc1nonc1NC(=O)CSc1nc2ccccc2s1 | 519 | -8.4% (inactive) | 39.8% (active) | 61.2% | -50.5% (inactive) | 103% | -0.515 (inactive) | -0.000124 (inactive) | 0.00565 (inactive) | -7.11% (inactive) | 15.4% (inactive)
7 | CCOc1ccc2cc(C#N)c(SCC(=O)N3CCOCC3)nc2c1 | 386 | 1% (inactive) | 11.7% (inactive) | 97.9% | -46.6% (inactive) | 90.7% | -0.487 (inactive) | -2.5e-05 (inactive) | 0.00448 (inactive) | -22.4% (inactive) | -67% (inactive)
8 | Cc1nnc(NC2CCCCC2)[nH]c1=O | 358 | 5.3% (inactive) | -1.6% (inactive) | 103% | -59.1% (inactive) | 115% | -0.592 (inactive) | -3.6e-05 (inactive) | 0.00733 (inactive) | 12.6% (inactive) | 14.5% (inactive)
9 | CCOc1ccc(NC(=O)CN(C)S(=O)(=O)c2cccs2)cc1 | 650 | -12% (inactive) | -4.9% (inactive) | 104% | -22.6% (inactive) | 113% | -0.587 (inactive) | -3.3e-05 (inactive) | 0.00617 (inactive) | -60.5% (inactive) | -62.8% (inactive)
10 | Cn1cccc1-c1nc2ccc(NC(=O)c3ccco3)cc2[nH]1 | 293 | -0.9% (inactive) | -0.8% (inactive) | 86.3% | -8.2% (inactive) | 110% | -0.429 (inactive) | 1e-06 (inactive) | 0.00457 (inactive) | -37.6% (inactive) | -102% (inactive)
11 | CCc1cccc2c(=O)c(C(=O)NCCN3CCOCC3)c[nH]c12 | 584 | 8.2% (inactive) | -3.6% (inactive) | 110% | 27.3% (inactive) | 91.2% | -0.558 (inactive) | -5.3e-05 (inactive) | 0.00469 (inactive) | 1.65% (inactive) | 18.5% (inactive)
12 | Cc1cccc(CS(=O)(=O)Cc2ccc(C(=O)NCC3CCCO3)o2)c1 (centres undefined) | 450 | 4.5% (inactive) | 13.6% (inactive) | 99.3% | -36.2% (inactive) | 112% | -0.582 (inactive) | 9.9e-06 (inactive) | 0.00601 (inactive) | -2% (inactive) | 8.02% (inactive)
13 | COc1ccc(-n2c(SCCC(=O)O)nnc2-c2ccncc2)cc1 | 359 | -6.2% (inactive) | -2.3% (inactive) | 98.2% | -27.4% (inactive) | 127% | -0.56 (inactive) | 4e-06 (inactive) | 0.00569 (inactive) | 18% (inactive) | 36.6% (inactive)
14 | Cc1ccc(Nc2cc(C)nc3nnnn23)cc1 | 415 | 0.6% (inactive) | 1.1% (inactive) | 100% | 29.5% (inactive) | 92.2% | -0.559 (inactive) | -6.9e-05 (inactive) | 0.00637 (inactive) | 7.18% (inactive) | 6.33% (inactive)
